Values after ≈ are worked out from the molar mass of the structure shown.
Tests used:
Human alphaherpesvirus 1 = experiment: Antiviral activity against HSV1 infected african green monkey Vero cells assessed as inhibition of viral-induced cytopathic effect; type: functional; conditions: Human alphaherpesvirus 1, Vero; read-out: ED50 (the source's name)
Outline: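 Simplified plaque reduction assay: serial dilutions of test compounds with herpes simplex type 1 virus in Vero African green monkey kidney cell cultures in 96-well trays.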

Vero = experiment: Cytotoxicity against african green monkey Vero cells; type: cell-based; conditions: Chlorocebus sabaeus
Outline: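 Cytotoxicity taken from the same HSV-1 plaque cultures: concentration causing half-maximal loss of uninfected Vero cells from the monolayer surrounding plaques.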

Plasmodium falciparum [1] = experiment: Antimalarial activity against Plasmodium falciparum W2 at 80 ug/mL; type: functional, organism-based
Plasmodium falciparum [2] = experiment: Antimalarial activity against Plasmodium falciparum D6 at 80 ug/mL; type: functional, organism-based
HFF [3] = experiment: Toxicity against HFF cells at 0.10 uM after 24 hrs by MTT assay relative to control; type: cell-based; conditions: human, 0.1 µM
Outline: (§1)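 Host-cell toxicity for HFF and L929 cells determined by MTT cell proliferation assay; expressed as percent of control.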

HFF [4] = experiment: Toxicity against HFF cells at 0.010 uM after 24 hrs by MTT assay relative to control; type: cell-based; conditions: human, 0.01 µM; outline: as §1
Plasmodium falciparum [5] = experiment: Antimalarial activity against Plasmodium falciparum W2; type: functional, organism-based
HFF [6] = experiment: Toxicity against HFF cells at 10 uM after 48 hrs by MTT assay relative to control; type: cell-based; conditions: human; outline: as §1
L929 [7] = experiment: Toxicity against mouse L929 cells at 10 uM after 24 hrs by MTT assay relative to control; type: cell-based; conditions: l929, 24 h; outline: as §1
Toxoplasma gondii [8] = experiment: Antiparasitic activity against Toxoplasma gondii infected in HFF cells at 0.1 uM after 24 hrs by [3H]uracil incorporation assay relative to control; type: functional
[9] = Selectivity index, ratio of IC50 for african green monkey (Cercopithecus aethiops) Vero cells to IC50 for Plasmodium falciparum W2; type: toxicity, cell-based; conditions: read-out: Ratio IC50
L929 [10] = experiment: Toxicity against mouse L929 cells at 1 uM after 24 hrs by MTT assay relative to control; type: cell-based; conditions: l929, 24 h; outline: as §1
Toxoplasma gondii [11] = experiment: Antiparasitic activity against Toxoplasma gondii infected in mouse L929 cells at 10 uM after 24 hrs by [3H]uracil incorporation assay relative to control; type: functional
Plasmodium falciparum [12] = experiment: Antimalarial activity against Plasmodium falciparum D6; type: functional, organism-based
L929 [13] = experiment: Toxicity against mouse L929 cells at 0.10 uM after 24 hrs by MTT assay relative to control; type: cell-based; conditions: l929, 24 h, 0.1 µM; outline: as §1
Toxoplasma gondii [14] = experiment: Antiparasitic activity against Toxoplasma gondii infected in HFF cells at 10 uM after 48 hrs by [3H]uracil incorporation assay relative to control; type: functional
HFF [15] = experiment: Toxicity against HFF cells at 0.010 uM after 48 hrs by MTT assay relative to control; type: cell-based; conditions: human, 0.01 µM; outline: as §1
L929 [16] = experiment: Toxicity against mouse L929 cells at 1 uM after 48 hrs by MTT assay relative to control; type: cell-based; conditions: l929, 48 h; outline: as §1
Toxoplasma gondii [17] = experiment: Antiparasitic activity against Toxoplasma gondii infected in mouse L929 cells at 1 uM after 24 hrs by [3H]uracil incorporation assay relative to control; type: functional
Toxoplasma gondii [18] = experiment: Antiparasitic activity against Toxoplasma gondii infected in HFF cells at 0.01 uM after 48 hrs by [3H]uracil incorporation assay relative to control; type: functional
Toxoplasma gondii [19] = experiment: Antiparasitic activity against Toxoplasma gondii infected in mouse L929 cells at 0.01 uM after 24 hrs by [3H]uracil incorporation assay relative to control; type: functional
HFF [20] = experiment: Toxicity against HFF cells at 1 uM after 48 hrs by MTT assay relative to control; type: cell-based; conditions: human; outline: as §1
L929 [21] = experiment: Toxicity against mouse L929 cells at 0.010 uM after 24 hrs by MTT assay relative to control; type: cell-based; conditions: l929, 24 h, 0.01 µM; outline: as §1
Toxoplasma gondii [22] = experiment: Antiparasitic activity against Toxoplasma gondii infected in mouse L929 cells at 0.1 uM after 24 hrs by [3H]uracil incorporation assay relative to control; type: functional
HFF [23] = experiment: Toxicity against HFF cells at 10 uM after 24 hrs by MTT assay relative to control; type: cell-based; conditions: human; outline: as §1
Toxoplasma gondii [24] = experiment: Antiparasitic activity against Toxoplasma gondii infected in HFF cells at 0.01 uM after 24 hrs by [3H]uracil incorporation assay relative to control; type: functional
L929 [25] = experiment: Toxicity against mouse L929 cells at 0.10 uM after 48 hrs by MTT assay relative to control; type: cell-based; conditions: l929, 48 h, 0.1 µM; outline: as §1
[26] = Selectivity index, ratio of IC50 for african green monkey (Cercopithecus aethiops) Vero cells to IC50 for Plasmodium falciparum D6; type: toxicity, cell-based; conditions: read-out: Ratio IC50
Toxoplasma gondii [27] = experiment: Antiparasitic activity against Toxoplasma gondii infected in HFF cells at 0.1 uM after 48 hrs by [3H]uracil incorporation assay relative to control; type: functional
Toxoplasma gondii [28] = experiment: Antiparasitic activity against Toxoplasma gondii infected in HFF cells at 10 uM after 24 hrs by [3H]uracil incorporation assay relative to control; type: functional
Toxoplasma gondii [29] = experiment: Antiparasitic activity against Toxoplasma gondii infected in mouse L929 cells at 1 uM after 48 hrs by [3H]uracil incorporation assay relative to control; type: functional
Toxoplasma gondii [30] = experiment: Antiparasitic activity against Toxoplasma gondii infected in HFF cells at 1 uM after 24 hrs by [3H]uracil incorporation assay relative to control; type: functional
L929 [31] = experiment: Toxicity against mouse L929 cells at 10 uM after 48 hrs by MTT assay relative to control; type: cell-based; conditions: l929, 48 h; outline: as §1
Toxoplasma gondii [32] = experiment: Antiparasitic activity against Toxoplasma gondii infected in mouse L929 cells at 0.1 uM after 48 hrs by [3H]uracil incorporation assay relative to control; type: functional
Toxoplasma gondii [33] = experiment: Antiparasitic activity against Toxoplasma gondii infected in mouse L929 cells at 10 uM after 48 hrs by [3H]uracil incorporation assay relative to control; type: functional
HFF [34] = experiment: Toxicity against HFF cells at 0.10 uM after 48 hrs by MTT assay relative to control; type: cell-based; conditions: human, 0.1 µM; outline: as §1
Toxoplasma gondii [35] = experiment: Antiparasitic activity against Toxoplasma gondii infected in HFF cells at 1 uM after 48 hrs by [3H]uracil incorporation assay relative to control; type: functional
HFF [36] = experiment: Toxicity against HFF cells at 1 uM after 24 hrs by MTT assay relative to control; type: cell-based; conditions: human; outline: as §1
L929 [37] = experiment: Toxicity against mouse L929 cells at 0.010 uM after 48 hrs by MTT assay relative to control; type: cell-based; conditions: l929, 48 h, 0.01 µM; outline: as §1
Toxoplasma gondii [38] = experiment: Antiparasitic activity against Toxoplasma gondii infected in mouse L929 cells at 0.01 uM after 48 hrs by [3H]uracil incorporation assay relative to control; type: functional

Structure (SMILES) | EC50 (Human alphaherpesvirus 1) [µg/mL] | IC50 (Vero) [µg/mL] | Activity (HFF [3]) [%] | Activity (HFF [4]) [%] | IC50 (Plasmodium falciparum [5]) [µg/mL] | Activity (HFF [6]) [%] | Activity (L929 [7]) [%] | Activity (Toxoplasma gondii [8]) [%] | selectivity ratio [9] | Activity (L929 [10]) [%] | Activity (Toxoplasma gondii [11]) [%] | IC50 (Plasmodium falciparum [12]) [µg/mL] | Activity (L929 [13]) [%] | Activity (Toxoplasma gondii [14]) [%] | Activity (HFF [15]) [%] | Activity (L929 [16]) [%] | Activity (Toxoplasma gondii [17]) [%] | Activity (Toxoplasma gondii [18]) [%] | Activity (Toxoplasma gondii [19]) [%] | Activity (HFF [20]) [%] | other results
CC(=O)CCCC(C)(C)C(=O)CC/C(C)=C/CC[C@@]1(C)CC[C@H]([C@H](C)C(=O)O)OO1 [AIKUPIKOXIDE A] | 30 (≈ 70.7 µM) | 60 (≈ 141 µM) | – | – | – | – | – | – | – | – | – | – | – | – | – | – | – | – | – | – | IC50 (Plasmodium falciparum [1]): Not Active; IC50 (Plasmodium falciparum [2]): Not Active
CC1=C(CC/C(C)=C/CC[C@@]2(C)CC[C@@H]([C@@H](C)C(=O)O)OO2)C(C)(C)CCC1 [MUQUBILIN] | 7.5 (≈ 19.1 µM) | 30 (≈ 76.4 µM) | 7.15 | 0 | > 4.76 | 84.73 | 93 | 84 | > 1 | 66.3 | 87.84 | 2.9 (≈ 7.39 µM) | 0 | 100 | 0 | 83.36 | 84.03 | 0 | 33.85 | 85.93 | Activity (L929 [21]): 0%; Activity (Toxoplasma gondii [22]): 58.35%; Activity (HFF [23]): 85.85%; Activity (Toxoplasma gondii [24]): 3.16%; Activity (L929 [25]): 0%; selectivity ratio [26]: > 1.6; Activity (Toxoplasma gondii [27]): 62.88%; Activity (Toxoplasma gondii [28]): 91.72%; Activity (Toxoplasma gondii [29]): 96.77%; Activity (Toxoplasma gondii [30]): 86.18%; Activity (L929 [31]): 94.9%; Activity (Toxoplasma gondii [32]): 46.3%; Activity (Toxoplasma gondii [33]): 100%; Activity (HFF [34]): 0.94%; Activity (Toxoplasma gondii [35]): 87.94%; Activity (HFF [36]): 86.15%; Activity (L929 [37]): 0%; Activity (Toxoplasma gondii [38]): 0%
C=C1CCC[C@H]2[C@](C)(CC[C@]3(C)CC[C@H]([C@@H](C)C(=O)O)OO3)[C@@H](C)CC[C@]12C [SIGMOSCEPTRELLIN A] | – | – | – | – | 0.42 (≈ 1.07 µM) | – | – | – | – | – | – | 0.47 (≈ 1.2 µM) | – | – | – | – | – | – | – | – | –
C=C1CCC[C@@H]2[C@@H](CC[C@@]3(C)CC[C@H]([C@H](C)C(=O)O)OO3)[C@H](C)CC[C@@]12C [SIGMOSCEPTRELLIN B] | – | 2.5 (≈ 6.6 µM) | 0 | 0 | 3.4 (≈ 8.98 µM) | 94.65 | 92.96 | 84.72 | > 1 | 60.48 | 96.62 | 1.2 (≈ 3.17 µM) | 0 | 100 | 0 | 91.21 | 91.88 | 37.57 | 0 | 64.37 | Activity (L929 [21]): 0%; Activity (Toxoplasma gondii [22]): 18.61%; Activity (HFF [23]): 87.41%; Activity (Toxoplasma gondii [24]): 0%; Activity (L929 [25]): 0%; selectivity ratio [26]: > 2.7; Activity (Toxoplasma gondii [27]): 98.32%; Activity (Toxoplasma gondii [28]): 94.91%; Activity (Toxoplasma gondii [29]): 98.82%; Activity (Toxoplasma gondii [30]): 96.49%; Activity (L929 [31]): 91.05%; Activity (Toxoplasma gondii [32]): 35.17%; Activity (Toxoplasma gondii [33]): 100%; Activity (HFF [34]): 5.56%; Activity (Toxoplasma gondii [35]): 100%; Activity (HFF [36]): 86.81%; Activity (L929 [37]): 0%; Activity (Toxoplasma gondii [38]): 24.15%
